The record followed here is ChEMBL document CHEMBL3856249 (J Med Chem, 2016).

In general, Tmax refers to the time at which the peak concentration occurs. Broadly, the logP is a log measure of how a compound divides between an organic and an aqueous phase. Lower therefore signals lower lipophilicity. By AUC(0-inf) is commonly meant total exposure, with the tail of the curve extrapolated. Low values mean low exposure, high ones high exposure. For orientation: Papp means the rate of passage across a membrane or cell layer, normalised by area and donor concentration. The term Cmax denotes the peak of the concentration-time curve. For orientation: bioavailability means the share of a dose that reaches the circulation, judged against a reference dose that is usually intravenous. High values mean good availability, low ones poor availability. In general, pKa refers to the pH at which an ionisable group is half protonated. Higher therefore signals a weaker acid or stronger base.

Data set [1] in a line: Metabolic stability in rat liver microsomes assessed as compound metabolized at 5 uM measured after 15 mins. The class given is ADME. The conditions noted are these: read-out: Drug metabolism. A digest of the protocol:
(§1)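 Human or rat liver microsomes incubated with compound at 5 μM for 15 min; read-out is % of parent metabolized; means of at least two experiments.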

A short description of data set [2]: Metabolic stability in human liver microsomes assessed as compound metabolized at 5 uM measured after 15 mins. The conditions noted are these: read-out: Drug metabolism. The class given is ADME. A digest of the protocol: as §1
The nature of data set [3]: Ratio of drug level in brain to plasma of Swiss mouse at 10 mg/kg, sc measured after 1 hr. The class given is ADME, organism-based. The conditions noted are these: brain and plasma, read-out: BPR. A digest of the protocol:
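Swiss mice, single 10 mg/kg s.c. dose in 20% HP-β-CD + HCl solution at pH 4; brain/plasma ratio taken 1 h post-dose.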

Data set [4] in a line: Elimination half life in Sprague-Dawley rat at […], iv or 10 mg/kg, po. The conditions noted are these: in vivo, read-out: beta t1/2 (converted). The class given is ADME, organism-based.
A short description of data set [5]: Clearance in Beagle dog at 1 mg/kg, iv or 5 mg/kg, po. The class given is ADME, organism-based, Canis lupus familiaris. The conditions noted are these: in vivo. A digest of the protocol:
(§2)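 Male Beagle dogs, 1 mg/kg i.v. and 5 mg/kg p.o., vehicle 20% HP-β-CD + HCl solution at pH 4; values are individual animals (two dogs) or mean of three animals ± SD.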

Data set [6] in a line: Clearance in Sprague-Dawley rat at […], iv or 10 mg/kg, po. The class given is ADME, organism-based. Conditions: in vivo.
The nature of data set [7]: Tmax in Sprague-Dawley rat at […], iv or 10 mg/kg, po. The class given is ADME, organism-based. The conditions noted are these: in vivo.
The nature of data set [8]: Lipophilicity, log P of the compound. The class given is physicochemical. Conditions: octanol/water.
A short description of data set [9]: Half life in Beagle dog at 1 mg/kg, iv or 5 mg/kg, po. The class given is ADME, organism-based, Canis lupus familiaris. Conditions: in vivo. A digest of the protocol:
as §2

Data set [10] in a line: AUC (0 to infinity) in Sprague-Dawley rat at […], iv or 10 mg/kg, po. The conditions noted are these: in vivo. The class given is ADME, organism-based.
A short description of data set [11]: Tmax in Beagle dog at 1 mg/kg, iv or 5 mg/kg, po. Conditions: in vivo. The class given is ADME, organism-based, Canis lupus familiaris. A digest of the protocol: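 Male Beagle dogs given 5 mg/kg orally and 1 mg/kg intravenously, formulated in 20% HP-β-CD + HCl solution at pH 4. Tmax reported as mean ± SD of three animals.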
Data set [12] in a line: Apparent permeability across apical to basolateral side over basolateral to apical side in pig LLC-PK1 cells at 1 uM measured after 120 mins. The class given is ADME, cell-based, Sus scrofa.
The nature of data set [13]: Cmax in Beagle dog at 1 mg/kg, iv or 5 mg/kg, po. The class given is ADME, organism-based, Canis lupus familiaris. The conditions noted are these: in vivo. The method, boiled down: as §2
Data set [14] can be described thus: Oral bioavailability in Beagle dog at 5 mg/kg. The class given is ADME, organism-based, Canis lupus familiaris. Conditions: in vivo. The method, boiled down:
as §2

A short description of data set [15]: Dissociation constant, pKa of the compound. The class given is physicochemical.
A short description of data set [16]: Oral bioavailability in Sprague-Dawley rat at 10 mg/kg. The class given is ADME, organism-based. The conditions noted are these: in vivo.
A short description of data set [17]: Cmax in Sprague-Dawley rat at […], iv or 10 mg/kg, po. The class given is ADME, organism-based. Conditions: in vivo.
A short description of data set [18]: AUC (0 to infinity) in Beagle dog at 1 mg/kg, iv or 5 mg/kg, po. The class given is ADME, organism-based, Canis lupus familiaris. Conditions: in vivo. A digest of the protocol: as §2

On to `Fc1ccc(OC2CCN(Cc3ccn4c(CC5CC5)nnc4c3C(F)(F)F)CC2)c(F)c1`, for which the metabolised at […], 5 µM in data set [1] is 57%; in data set [2] it was 25%.

Regarding `COC1(c2ccccc2)CCN(Cc2ccn3c(CC4CC4)nnc3c2C(F)(F)F)CC1`, the metabolised at […], 5 µM in data set [1] came out at 98%; in data set [2], 69%.

In the case of `FC(F)(F)c1c(CN2CCC(F)(c3ccccc3)CC2)ccn2c(CC3CC3)nnc12`, the metabolised at […], 5 µM is 78% in data set [1] and 24% in data set [2].

For `Fc1ccc(N2CCN(Cc3ccn4c(CC5CC5)nnc4c3C(F)(F)F)CC2)c(F)c1`, the Kp at 1 h in data set [3] came to 2.1. For the same molecule, the metabolised at […], 5 µM in [1] came to 29%; in data set [2] it was 7%. Besides, the half-life in data set [4] is 180 min; in [9] it was 420 to 540 min. Also, the values for the clearance in [5] and in data set [6] were 4 to 6 mL/min/kg and 16 mL/min/kg, respectively. The Tmax in [7] worked out at 5 h; in data set [11], 30 min. In data set [8], this molecule showed a logP of 4.2. In addition, the results for the AUC(0-inf) in [10] and in data set [18] were 11300 ng·h/mL and 3960 to 9860 ng·h/mL, respectively. Besides, the Papp at 2 h, 1 µM in data set [12] turned out to be 22 ×10⁻⁶ cm/s. Further, the Cmax was 459 to 1400 ng/mL in data set [13] and 980 ng/mL in [17]. In addition, the figures for the bioavailability in data set [14] and in data set [16] were 18 to 44% and 100%, respectively. In data set [15], this molecule returned a pKa of 5.

Consider `Fc1ccccc1C1CCN(Cc2ccn3c(CC4CC4)nnc3c2C(F)(F)F)CC1`, for which the metabolised at […], 5 µM in data set [1] worked out at 85%; in [2] it was 8%.

Regarding `Fc1ccc(COC2CCN(Cc3ccn4c(CC5CC5)nnc4c3C(F)(F)F)CC2)c(F)c1`, the metabolised at […], 5 µM was found to be 96% in data set [1] and 67% in data set [2].

Turning to `FC(F)(F)c1c(CN2CCCC(c3ccccc3)C2)ccn2c(CC3CC3)nnc12` (centres undefined), the metabolised at […], 5 µM in data set [1] was 98%; in data set [2], 51%.

Regarding `Fc1ccc([C@H]2CC[C@@H](NCc3ccn4c(CC5CC5)nnc4c3C(F)(F)F)CC2)c(F)c1`, the results for the metabolised at […], 5 µM in [1] and in [2] were 84% and 81%, respectively.

Take `CC1(c2ccccc2)CCCN(Cc2ccn3c(CC4CC4)nnc3c2C(F)(F)F)C1` (centres undefined): the metabolised at […], 5 µM in data set [1] was determined as 99%; in data set [2], 97%.

Take `Fc1cccc(F)c1N1CCN(Cc2ccn3c(CC4CC4)nnc3c2C(F)(F)F)CC1`: the metabolised at […], 5 µM was found to be 99% in data set [1] and 55% in data set [2].

Regarding `Fc1ccc([C@H]2CC[C@H](NCc3ccn4c(CC5CC5)nnc4c3C(F)(F)F)CC2)c(F)c1`, the values for the metabolised at […], 5 µM in data set [1] and in data set [2] were 34% and 33%, respectively.

`Fc1ccc(C2CCN(Cc3ccn4c(CC5CC5)nnc4c3C(F)(F)F)CC2)c(F)c1`: the metabolised at […], 5 µM in data set [1] is 9%; in data set [2] it was 6%.

Regarding `FC(F)(F)c1c(CN2CCC(c3ccccc3Cl)CC2)ccn2c(CC3CC3)nnc12`, the metabolised at […], 5 µM is 90% in data set [1] and 13% in data set [2].

Turning to `FC(F)(F)c1c(N2CCC(c3ccccc3)CC2)ccn2c(CC3CC3)nnc12`, the Kp at 1 h in [3] came out at 1.4. Also, the metabolised at […], 5 µM in data set [1] came to 25%. This molecule showed a clearance in data set [6] of 31 to 37 mL/min/kg. The same molecule had a logP in data set [8] of 4.4. The molecule also came in with a half-life in data set [9] of 66 to 108 min. In addition, the Tmax in data set [11] worked out at 30 min. Moreover, the Papp at 2 h, 1 µM in data set [12] stood at 12 ×10⁻⁶ cm/s. The same molecule registered a Cmax in [13] of 218 to 472 ng/mL. Further, the bioavailability in [14] lay within 18 to 33%. The molecule also returned an area under the curve AUC(0-inf) in data set [18] of 531 to 957 ng·h/mL.

As for `FC(F)(F)c1c(CN2CCC(c3ccccc3)(C(F)(F)F)CC2)ccn2c(CC3CC3)nnc12`, the figures for the metabolised at […], 5 µM in data set [1] and in [2] were 98% and 35%, respectively.

For `Fc1cccc(F)c1C1CCN(Cc2ccn3c(CC4CC4)nnc3c2C(F)(F)F)CC1`, the metabolised at […], 5 µM in data set [1] is 75%; in data set [2], 5%.

Regarding `CCCCn1ccc(N2CCC(c3ccccc3)CC2)c(Cl)c1=O` [JNJ-40411813], the Kp at 1 h in data set [3] was determined as 1. In addition, the metabolised at […], 5 µM in data set [1] was found to be 53%; in [2], 23%. Moreover, the Tmax was found to be 0.5 h in data set [7] and 30 min in [11]. Moreover, in data set [8], the logP stood at 4.6. The Cmax in data set [13] was 373 ng/mL. In [14], this molecule had a bioavailability of 20%. This molecule had a pKa in data set [15] of less than 2.

With `Fc1ccc(N2CCCN(Cc3ccn4c(CC5CC5)nnc4c3C(F)(F)F)CC2)c(F)c1`, the metabolised at […], 5 µM in data set [1] was 99%; in data set [2], 91%.

Consider `FC(F)(F)c1c(CN2CCN(c3ccc(Cl)cc3Cl)CC2)ccn2c(CC3CC3)nnc12`, for which the metabolised at […], 5 µM in data set [1] came to 9%; in [2], 1%.
